# Experimental data taken from ChEMBL document CHEMBL4765302, “Design, synthesis and biological evaluation of novel histone deacetylase1/2 (HDAC1/2) and cyclin-dependent Kinase2 (CDK2) dual inhibitors against malignant cancer” (Eur J Med Chem, 2020).
# Assays:
# HCT-116 [1] = test: Antiproliferative activity against human HCT-116 cells assessed as reduction in cell growth at 2 uM incubated for 72 hrs by CCK-8 assay relative to control; format: functional
# HCT-116 [2] = test: Antiproliferative activity against human HCT-116 cells assessed as reduction in cell growth at 8 uM incubated for 72 hrs by CCK-8 assay relative to control; format: functional
# HepG2 [3] = test: Antiproliferative activity against human HepG2 cells assessed as reduction in cell growth at 2 uM incubated for 72 hrs by CCK-8 assay relative to control; format: functional
# HepG2 [4] = test: Antiproliferative activity against human HepG2 cells assessed as reduction in cell growth at 8 uM incubated for 72 hrs by CCK-8 assay relative to control; format: functional
# NCI-H460 [5] = test: Antiproliferative activity against human H460 cells assessed as reduction in cell growth at 2 uM incubated for 72 hrs by CCK-8 assay relative to control; format: functional
# NCI-H460 [6] = test: Antiproliferative activity against human H460 cells assessed as reduction in cell growth at 8 uM incubated for 72 hrs by CCK-8 assay relative to control; format: functional
# Histone deacetylase 1 = Histone deacetylase 1 (Homo sapiens, UniProt Q13547); test: Inhibition of recombinant human HDAC1 at 10 uM using SIRT1 as substrate incubated for 10 mins followed by substrate addition and measured after 30 mins by fluorescence based assay relative to control; conditions: time 40.0 min
# Histone deacetylase 1, sequence (Q13547 whole entry): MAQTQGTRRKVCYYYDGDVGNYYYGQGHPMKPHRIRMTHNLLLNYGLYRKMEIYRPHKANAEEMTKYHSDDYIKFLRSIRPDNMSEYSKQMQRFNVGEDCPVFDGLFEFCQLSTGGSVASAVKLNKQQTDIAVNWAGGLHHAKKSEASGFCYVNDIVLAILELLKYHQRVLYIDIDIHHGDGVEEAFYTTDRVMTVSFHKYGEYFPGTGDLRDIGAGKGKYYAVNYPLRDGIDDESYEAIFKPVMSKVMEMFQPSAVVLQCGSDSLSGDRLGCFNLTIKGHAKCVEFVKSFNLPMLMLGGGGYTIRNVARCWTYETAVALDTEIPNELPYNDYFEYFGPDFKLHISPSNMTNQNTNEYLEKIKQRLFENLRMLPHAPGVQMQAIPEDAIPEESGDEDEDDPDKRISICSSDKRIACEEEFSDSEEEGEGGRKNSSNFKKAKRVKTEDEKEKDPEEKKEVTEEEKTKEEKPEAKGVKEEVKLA
# How it was run: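 Enzyme inhibition of HDAC1 measured at a single concentration of 10 µM, tested alongside the cell-growth screen.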
# NCI-H460 [7] = test: Antiproliferative activity against human NCI-H460 cells assessed as reduction in cell growth incubated for 72 hrs by CCK-8 assay; format: functional, cell-based; conditions: NCI-H460, 72 h
# How it was run: (§1)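 IC50 by CCK-8 assay across five solid-tumour lines (HCT116, HepG2, H460, HeLa, A375). Run only for compounds chosen after the single-concentration screen, with CS055 and roscovitine as references.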
# A-375 = test: Antiproliferative activity against human A-375 cells assessed as reduction in cell growth incubated for 72 hrs by CCK-8 assay; format: functional, cell-based; conditions: A-375, 72 h; how it was run: as §1
# HepG2 [8] = test: Antiproliferative activity against human HepG2 cells assessed as reduction in cell growth incubated for 72 hrs by CCK-8 assay; format: functional, cell-based; conditions: HepG2, 72 h; how it was run: as §1
# HCT-116 [9] = test: Antiproliferative activity against human HCT-116 cells assessed as reduction in cell growth incubated for 72 hrs by CCK-8 assay; format: functional, cell-based; conditions: HCT-116, 72 h; how it was run: as §1
# HeLa = test: Antiproliferative activity against human HeLa cells assessed as reduction in cell growth incubated for 72 hrs by CCK-8 assay; format: functional, cell-based; how it was run: as §1
Structure (SMILES),inhibition at 2 µM (HCT-116 [1]) [%],inhibition at 8 µM (HCT-116 [2]) [%],inhibition at 2 µM (HepG2 [3]) [%],inhibition at 8 µM (HepG2 [4]) [%],inhibition at 2 µM (NCI-H460 [5]) [%],inhibition at 8 µM (NCI-H460 [6]) [%],inhibition (Histone deacetylase 1) [%],IC50 (NCI-H460 [7]) [µM],IC50 (A-375) [µM],IC50 (HepG2 [8]) [µM],IC50 (HCT-116 [9]) [µM],IC50 (HeLa) [µM]
Nc1ccccc1NC(=O)c1ccc(Cn2cnc3c(Nc4cccc(OC(F)(F)F)c4)nc(Cl)nc32)cc1,1.6,46.6,1.88,31.2,47.7,62.4,37.4,,,,,
Nc1ccccc1NC(=O)c1ccc(CNc2nc(Cl)nc3c2ncn3Cc2ccccc2)cc1,7.7,11.4,5.01,5.32,43.8,46.4,27.6,,,,,
Nc1ccccc1NC(=O)c1ccc(Cn2cnc3c(Nc4ccc(-c5ccccn5)cc4)nc(Cl)nc32)cc1,69.5,73.7,11.5,41.2,18.1,30.8,43.9,18.4,18.5,30.1,1.25,> 20
CCCn1cnc2c(NCc3ccc(C(=O)Nc4ccccc4N)cc3)nc(Cl)nc21,28.5,29.6,12.4,14.1,31,39.2,11.4,,,,,
Nc1ccccc1NC(=O)c1ccc(Cn2cnc3c(NCc4ccccc4)nc(Cl)nc32)cc1,68.3,78.3,7.55,62.8,44.7,61.2,76,11.2,5.83,7.72,1.06,6.77
COC(CCn1cnc2c(NCc3ccc(C(=O)Nc4ccccc4N)cc3)nc(Cl)nc21)OC,6.39,11.9,8.52,34.2,43.7,51.2,29.5,,,,,
Nc1ccccc1NC(=O)/C=C/c1ccc(Cn2cnc3c(Nc4ccccc4)nc(Cl)nc32)cc1,7.75,30.9,16.4,41.9,2.05,28.7,14.8,,,,,
CCCCn1cnc2c(Nc3cccc(Cl)c3)nc(NCCOCc3ccc(/C=C/C(=O)Nc4ccccc4N)cc3)nc21,4.76,10.8,20.4,30.4,25.7,51.1,24.6,,,,,
Nc1ccccc1NC(=O)c1ccc(CNc2nc(Cl)nc3c2ncn3C2CCCC2)cc1,75.6,80.6,54.7,74.9,,57.4,90.9,5.78,2.79,3.43,0.85,3.02
CC1CCN(c2nc(Cl)nc3c2ncn3Cc2ccc(/C=C/C(=O)Nc3ccccc3N)cc2)CC1,4.24,26.9,8.73,32.2,8.24,10.8,4.87,,,,,
CC1CCN(c2nc(Cl)nc3c2ncn3Cc2ccc(C(=O)Nc3ccccc3N)cc2)CC1,70.9,78.6,1.22,65.3,11.8,40.9,75.3,7.4,4.24,5.18,0.95,4.5
Nc1ccccc1NC(=O)/C=C/c1ccc(Cn2cnc3c(NCc4ccccc4)nc(Cl)nc32)cc1,2.85,17.4,11.5,37.7,4.62,49.1,22.5,,,,,
